Screening data deposited in PubChem by Broad Institute.
CAL PDZ FP-1: human CAL PDZ-peptide interaction inhibition; AID 504414; inhibition, % at 20 µM; 330,000 compounds, 0.02% hits; purified CAL PDZ, TMR-peptide fluorescence polarization, 1 h; Q9HD26;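 active means highest replicate inhibition of at least 40%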;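 further: plate controls were DMSO neutral control wells for no effect and unlabeled competitor peptide control wells for full effect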
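Control set: unlabelled peptide and DMSO controls / Material: purified CerCALP PDZ construct / Timing: 1 h incubation at room temperature before polarization reading / Doses: 20 µM, one dose / Detection: fluorescence polarization (mP)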
CDK5 inh: blocks human CDK5/p35 kinase activity; Q00535+Q15078; Recombinant CDK5/p35, ADP-Glo luminescence, 60 min; inhibition, % at 10 µM; 330,000 compounds, 0.01% hits; AID 488839;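 active means highest replicate inhibition of at least 50% and at least 75% of replicates reaching 50%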;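 further: plate controls were DMSO neutral control for no effect and GW8510 at 10 µM for full effect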
Statin myotox sup: suppressors of simvastatin-induced myotoxicity in C2C12 myotubes; ATP luminescence, 48 h; scaled: DMSO 0, geranylgeraniol control 100; rescue of ATP level, % at 7.49 µM; 330,000 compounds, 0.78% hits; AID 602340;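 active means mean ATP rescue above about 67%, or every replicate alone reaching that limit, limit read from the data, passing the limit was not always enough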;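 further: myotubes were challenged with 10 µM simvastatin during compound exposure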
CAL PDZ FP-2: blocks peptide binding to the human CAL PDZ domain; Q9HD26; purified CAL PDZ, TMR-peptide fluorescence polarization, 1 h; inhibition, % at 24.9 µM; 300,000 compounds, 0.92% hits;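 active means mean inhibition of at least 30% with at least half of replicates also reaching 30%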;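 further: 0% = DMSO neutral control and 100% = excess unlabeled competitor peptide PRC23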
S100A4 MyoIIA: S100A4-myosin IIA interaction inhibition | inhibition, % at 10.7 µM | P26447 | AID 652163 | S100A4/TAMRA-MyoIIA peptide fluorescence polarization | 360,000 compounds, 0.14% hits;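 active means mean inhibition of at least 70% across replicates, with every replicate also reaching that level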
Target sequence (P26447 whole entry, looked up): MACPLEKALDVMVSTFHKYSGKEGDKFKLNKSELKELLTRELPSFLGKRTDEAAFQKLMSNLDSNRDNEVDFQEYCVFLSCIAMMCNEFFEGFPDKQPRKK
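Compound dosing: one dose per compound; test system: human S100A4 monomer with TAMRA-labelled myosin IIA peptide; probe or stimulus: TAMRA-labelled myosin IIA heavy-chain peptide probe, 5 nM; medium: HEPES buffer with Ca2+, pH 7.2; schedule: 5 min incubation before reading; benchmarks: neutral control DMSO, positive control TFP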
dFosB act-1: mouse delta FosB homodimer activation; AID 493131; 340,000 compounds, 0.99% hits; activation, % at 25 µM; purified delta FosB, TAMRA-CDK5 oligo fluorescence polarization; percent of positive-control signal above neutral wells; P13346;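 active means mean activation above about 17%, with every replicate also reaching it, limit read from the data, passing the limit was not always enough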
Target sequence (P13346 whole entry, looked up): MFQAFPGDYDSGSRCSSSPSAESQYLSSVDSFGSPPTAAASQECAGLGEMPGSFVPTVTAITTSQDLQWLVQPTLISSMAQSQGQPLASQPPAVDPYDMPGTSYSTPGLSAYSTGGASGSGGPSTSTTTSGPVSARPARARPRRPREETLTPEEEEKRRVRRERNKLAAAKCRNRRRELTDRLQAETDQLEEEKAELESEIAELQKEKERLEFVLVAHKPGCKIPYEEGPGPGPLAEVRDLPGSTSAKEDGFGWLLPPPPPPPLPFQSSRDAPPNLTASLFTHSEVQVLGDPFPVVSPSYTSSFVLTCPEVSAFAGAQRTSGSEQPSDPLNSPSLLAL
dFosB act-2: delta FosB (mouse) homodimer activation | activation, % at 24.9 µM | purified delta FosB, TAMRA-CDK5 oligo fluorescence polarization; normalised: neutral wells 0, positive control 100 | AID 588690 | 2,400 tested, under 10 active | shares compounds with dFosB act-1;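 active means highest replicate activation at or above 34% and every replicate reaching that threshold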;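 further: higher polarization means more probe DNA bound by delta FosB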
Active calls of the source: *; u = inconclusive; x = no result given. This is a sample that favours compounds with a hit; in the whole collection about 2% have one here.

SMILES	CAL PDZ FP-1	CDK5 inh	Statin myotox sup	CAL PDZ FP-2	S100A4 MyoIIA	dFosB act-1	dFosB act-2
CCc1nnc(NC(=O)CN2C(=O)CCC2=O)s1	0	-2	x	-1	x	6	x
C[C@@H]1CN([C@H](C)CO)C(=O)Cc2cc(NS(=O)(=O)c3ccc(Cl)cc3)ccc2O[C@@H]1CN(C)Cc1ccc(C(F)(F)F)cc1	x	x	u	x	23	x	x
C[C@H](CO)N1C[C@H](C)[C@H](CN(C)C(=O)C2CCCCC2)Oc2ncc(C#CC3(O)CCCC3)cc2C1=O	x	x	-17	x	-8	x	x
CCOC(=O)N1CCN(S(=O)(=O)c2ccc(C(=O)Nc3nc4ccc(F)cc4s3)cc2)CC1	-2	-1	x	-7	0	57*	-6
CCC(NC(=O)c1ccccc1NC(=O)c1ccco1)C(=O)NNC(=O)c1ccc(OC)cc1 (stereo not given)	-4	1	x	-6	-6	32*	2
Cc1cccc(NC(=O)CCCn2c(=S)[nH]c3ccccc3c2=O)c1	-3	-1	10	-3	-6	25*	1
Cc1cc2c(NC(=O)CCCC(=O)O)cccc2nn1	0	0	x	x	3	-5	x
COc1ccc(CNCC(O)(c2ccc(Cl)cc2)c2ccc(Cl)cc2)cc1	0	-3	-61	-10	x	21*	0
COc1ccc(-c2nnc3n2-c2ccccc2SC3)cc1OC	-1	-2	1	-6	x	1	x
O=C(Nc1nc2c(s1)CN(Cc1ccccc1)CC2)c1cccc(S(=O)(=O)N2CCc3ccccc32)c1	-3	0	-2	-2	x	74*	-19
C[C@H]1CCCCO[C@@H](CN(C)C(=O)c2ccccc2)[C@@H](C)CN([C@@H](C)CO)C(=O)c2cc(NC(=O)NC3CCCCC3)ccc2O1	x	x	2	x	-6	x	x
CCOC(=O)c1oc2cc(OCC(=O)OC)ccc2c(=O)c1-c1ccc(OC)c(OC)c1	-1	0	-7	4	-6	5	x
CCOC(=O)c1c(C)n(OCc2ccccc2)c2ccc3nonc3c12	-3	1	27	-5	-3	1	x
O=C(Nc1ccc2c(c1)CCC2)c1cc(S(=O)(=O)N2CCN(c3ccccc3)CC2)ccc1Cl	-1	0	x	-6	x	24*	3
COc1ccc(-c2noc(CSc3nc(N)c(-c4ccccc4)c(=O)[nH]3)n2)cc1	-4	0	4	1	-1	62*	-1
CCC(=O)Nc1ccc(C(=O)CSc2nnc(-c3ccc(NS(=O)(=O)CC)cc3)o2)cc1OC	-2	0	x	0	2	20*	0
C[C@@H]1CN([C@H](C)CO)C(=O)c2cc(C#CCc3ccccc3)cnc2O[C@@H]1CN(C)CC1CCOCC1	x	x	30	x	-22	x	x
Cc1ccc(O)c(NC(=S)NC(=O)CC(C)C)c1	-2	-2	x	-1	x	-5	x
Cc1csc(NC(=O)c2cc3c(C)nn(Cc4ccccc4Cl)c3s2)n1	-2	4	15	-3	x	46*	7
O=C(c1ccco1)N1CCN(C(=O)C2Cc3ccccc3CN2S(=O)(=O)c2ccc(F)cc2)CC1 (stereo not given)	-1	2	-3	1	x	-2	x
COc1ccccc1-c1cc(C(F)(F)F)nc(N2CCOCC2)n1	0	0	x	-1	x	-3	x
CCC1(COC(=O)Nc2cccc(Cl)c2)COC1	-2	1	0	-1	x	-3	x
COc1cccc2sc(N(CCCN(C)C)C(=O)c3ccc(S(=O)(=O)N4CCCc5ccccc54)cc3)nc12	-2	1	-3	-5	3	-3	x
COc1ccc(-c2ccc(C(=S)N3CCN(C(C)=O)CC3)o2)cc1	-2	1	12	-1	x	-2	x
CS(=O)(=O)c1ccc(Cl)c(NC(=O)Cc2c(Cl)cccc2Cl)c1	0	1	-7	5	-1	41*	5
